Laboratory results published in ChEMBL document CHEMBL4699411, “A3- and A2B-nitrocorroles: synthesis and antiviral activity evaluation against human cytomegalovirus infection” (RSC Med Chem, 2020).
pIC50: −log10 of the molar value. Active and inactive are the calls of the source. The rule behind the calls is not given here.

Experiments:
[1] = Cytotoxicity against human ARPE-19 cells assessed as reduction in nuclei count measured after 10 days for Hoechst 33342 staining based microscopic analysis; format: cell-based; details: time 10 day
In short: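 ARPE-19 epithelial cells seeded at 8k/well in complete DMEM with 10% FBS and treated with increasing compound concentrations 24 h later. Incubated 10 days at 37 °C. Formalin-fixed, stained with Hoechst 33342 (1 μg mL–1), and nuclei counted by high-content imaging. Counts normalized to DMSO wells. CC50 is the concentration reducing nuclei count by 50%. Mean of two wells ± SD.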

Human betaherpesvirus 5 [2] = experiment: Antiviral activity against Human cytomegalovirus infected in MRC5 cells measured after 6 days by fluorescence based microscopic analysis; format: functional, cell-based; details: for IC50: mrc5; for pIC50: Human betaherpesvirus 5, MRC5, 144 h, read-out: IC50
In short: (§1)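 MRC-5 primary fibroblasts in phenol red-free DMEM with 10% FBS were seeded 8k/well. At 24 h they were treated with compound, infected with hCMV ANCHOR at MOI 1, and fixed 6 days post infection. High-content imaging gave infection rate (fluorescent/total cells) and replication (integrated ANCHOR spot intensity) over ≥1000 cells/well, normalized to DMSO; mean of three wells ± SD.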

Human betaherpesvirus 5 [3] = experiment: Antiviral activity against Human cytomegalovirus infected in ARPE-19 cells measured after 10 days by fluorescence based microscopic analysis; format: functional, cell-based; details: for IC50: arpe-19; for pIC50: Human betaherpesvirus 5, ARPE-19, 240 h, read-out: IC50
In short: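 Cells were ARPE-19 in phenol red-free DMEM with 10% FBS, seeded 8k/well. At 24 h they received a range of compound concentrations and hCMV ANCHOR at MOI 10, then were fixed 10 days post infection. Imaging scored infection rate (fluorescent/total cells) and ANCHOR spot intensity over ≥1000 cells/well, normalized to DMSO and used to derive IC50; mean of three wells ± SD.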

[4] = Cytotoxicity against human MRC5 cells assessed as reduction in nuclei count measured after 6 days for Hoechst 33342 staining based microscopic analysis; format: cell-based; details: time 6 day
In short: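 MRC-5 fibroblasts seeded at 8k/well in complete DMEM with 10% FBS and treated 24 h later with increasing compound concentrations. Incubated 6 days at 37 °C, 5% CO2. Formalin-fixed, Hoechst 33342 (1 μg mL–1) stained, and nuclei counted by high-content imaging. Counts normalized to DMSO wells. CC50 is the concentration halving the nuclei count. Mean of two wells ± SD.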

Human betaherpesvirus 5 [5] = experiment: Antiviral activity against Human cytomegalovirus harboring ANCHOR infected in MRC5 cells assessed as reduction in viral infection at 0.75 uM measured after 6 days by microscopic analysis relative to control; format: functional; parameters: scale not given: the % may be the effect or the level left; details: time 6 day; in short: as §1
[6] = Selectivity index, ratio of CC50 for human ARPE-19 cells assessed as reduction in nuclei count measured after […] 33342 staining based microscopic analysis to EC50 Human cytomegalovirus infected in ARPE-19 cells measured after 10 days by microscopic analysis; format: toxicity, cell-based; details: read-out: Ratio CC50/EC50
In short: (§2)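 CC50 comes from Hoechst nuclei counts after compound treatment, normalized to DMSO. IC50 comes from hCMV ANCHOR infection at MOI 1 in MRC-5 (read 6 dpi) or MOI 10 in ARPE-19 (read 10 dpi). Infection rate is fluorescent cells over total cells, from at least 1000 cells per well, in triplicate wells. SI is CC50 divided by IC50.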

Human betaherpesvirus 5 [7] = experiment: Antiviral activity against Human cytomegalovirus harboring ANCHOR infected in MRC5 cells assessed as reduction in virus-induced cytopathic effect; format: functional, cell-based
Human betaherpesvirus 5 [8] = experiment: Antiviral activity against Human cytomegalovirus harboring ANCHOR infected in ARPE-19 cells assessed as reduction in viral replication at 0.75 uM measured after 6 days by microscopic analysis relative to control; format: functional; details: time 6 day
In short: (§3)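 ARPE-19 epithelial cells grown in phenol red-free DMEM with 10% FBS, seeded 8k/well. After 24 h they were treated with compound and infected with hCMV ANCHOR (fluorescently labelled viral DNA) at MOI 10, then fixed 6 days post infection. High-content imaging scored infection rate (fluorescent/total cells) and replication (integrated ANCHOR spot intensity) over ≥1000 cells/well, normalized to DMSO; mean of three wells ± SD.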

Human betaherpesvirus 5 [9] = experiment: Antiviral activity against Human cytomegalovirus harboring ANCHOR infected in ARPE-19 cells assessed as reduction in viral infection at 0.75 uM measured after 6 days by microscopic analysis relative to control; format: functional; details: time 6 day; in short: as §3
[10] = Selectivity index, ratio of CC50 for human MRC5 cells assessed as reduction in nuclei count measured after 6 days for Hoechst 33342 staining based microscopic analysis to EC50 Human cytomegalovirus infected in MRC5 cells measured after 6 days by microscopic analysis; format: toxicity, cell-based; details: time 6 day, read-out: Ratio CC50/EC50; in short: as §2
Human betaherpesvirus 5 [11] = experiment: Antiviral activity against Human cytomegalovirus harboring ANCHOR infected in MRC5 cells assessed as reduction in viral replication at 0.75 uM measured after 6 days by microscopic analysis relative to control; format: functional; parameters: scale not given: the % may be the effect or the level left; details: time 6 day; in short: as §1
Human betaherpesvirus 5 [12] = experiment: Antiviral activity against Human cytomegalovirus infected in MRC5 cells assessed as reduction in viral plaque at 1.25 uM measured after 6 days by microscopic analysis; format: functional, cell-based; details: time 6.0 day
In short: (§4)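 MRC-5 fibroblasts seeded at 8k cells/well and infected 24 h later with fluorescent hCMV ANCHOR strain at MOI 1, with compound added at increasing concentrations. Cultured 6 days, fixed with formalin, nuclei stained with Hoechst, and imaged by high-content microscopy. Fluorescent plaques and replication centres were scored against DMSO-treated cells.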

Human betaherpesvirus 5 [13] = experiment: Antiviral activity against Human cytomegalovirus harboring ANCHOR infected in ARPE-19 cells assessed as reduction in viral infection measured after 10 days by microscopic analysis relative to control; details: time 10.0 day
Human betaherpesvirus 5 [14] = experiment: Antiviral activity against Human cytomegalovirus harboring ANCHOR infected in MRC5 cells assessed as reduction in viral infection at measured after 6 days by microscopic analysis relative to control; format: functional, cell-based; details: time 6.0 day; in short: as §1
Human betaherpesvirus 5 [15] = experiment: Antiviral activity against Human cytomegalovirus infected in MRC5 cells assessed as reduction in viral plaque at 2.5 uM measured after 6 days by microscopic analysis relative to control; format: functional; parameters: scale not given: the % may be the effect or the level left; details: time 6 day
In short: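 Compound-treated MRC-5 fibroblasts were infected with hCMV ANCHOR at MOI 1, fixed 6 days post infection and imaged by fluorescence microscopy. Fluorescent viral plaques and replication centres were compared against vehicle (DMSO)-treated wells.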

Human betaherpesvirus 5 [16] = experiment: Antiviral activity against Human cytomegalovirus infected in MRC5 cells assessed as reduction in viral plaque at 0.3 uM measured after 6 days by microscopic analysis; format: functional, cell-based; details: time 6.0 day; in short: as §4

Row | Structure (SMILES) | CC50 at 240 h [1] [µM] | IC50 (Human betaherpesvirus 5 [2]) | IC50 (Human betaherpesvirus 5 [3]) | CC50 at 144 h [4] [µM] | selectivity ratio [6] | selectivity ratio at 144 h [10] | pIC50 (Human betaherpesvirus 5 [2]) | pIC50 (Human betaherpesvirus 5 [3]) | other results
1 | O=[N+]([O-])c1ccc(-c2c3nc(c4ccc([nH]4)c(-c4ccc([N+](=O)[O-])c(F)c4)c4ccc([nH]4)c(-c4ccc([N+](=O)[O-])c(F)c4)c4ccc2[nH]4)C=C3)cc1F | > 50 | Not Active | Not Active | > 50 |  |  |  |  | 
2 | O=[N+]([O-])c1cc(-c2c3nc(c4ccc([nH]4)c(-c4cc([N+](=O)[O-])c(Br)cc4F)c4ccc([nH]4)c(-c4cc([N+](=O)[O-])c(Br)cc4F)c4ccc2[nH]4)C=C3)c(F)cc1Br | > 50 | Not Active | Not Active | > 50 |  |  |  |  | 
3 | O=[N+]([O-])c1cc(-c2c3nc(c4ccc([nH]4)c(-c4ccc(F)c([N+](=O)[O-])c4)c4ccc([nH]4)c(-c4ccc(F)c([N+](=O)[O-])c4)c4ccc2[nH]4)C=C3)ccc1F | > 50 | Not Active | Not Active | > 50 |  |  |  |  | 
4 | O=[N+]([O-])c1ccc(F)c(-c2c3nc(c4ccc([nH]4)c(-c4cc([N+](=O)[O-])ccc4F)c4ccc([nH]4)c(-c4cc([N+](=O)[O-])ccc4F)c4ccc2[nH]4)C=C3)c1 | 50 |  |  | 3.7 | 39 | 2.4 | 5.82 | 5.89 | Activity (Human betaherpesvirus 5 [5]): 60%; Activity (Human betaherpesvirus 5 [7]): Active; fold change (FC) (Human betaherpesvirus 5 [8]): 5; fold change (FC) (Human betaherpesvirus 5 [9]): 10; Activity (Human betaherpesvirus 5 [11]): 80%
5 | O=[N+]([O-])c1cccc(-c2c3nc(c4ccc([nH]4)c(-c4cccc([N+](=O)[O-])c4)c4ccc([nH]4)c(-c4ccc(F)c([N+](=O)[O-])c4)c4ccc2[nH]4)C=C3)c1 | > 50 | Not Active |  | > 50 | > 10 |  |  | 5.30 | 
6 | O=[N+]([O-])c1ccc(F)cc1-c1c2nc(c3ccc([nH]3)c(-c3cc(F)ccc3[N+](=O)[O-])c3ccc([nH]3)c(-c3cc(F)ccc3[N+](=O)[O-])c3ccc1[nH]3)C=C2 | > 50 |  |  | > 50 | > 10 | > 7 | 5.15 | 5.28 | 
7 | O=[N+]([O-])c1cccc(-c2c3nc(c4ccc([nH]4)c(-c4cccc([N+](=O)[O-])c4F)c4ccc([nH]4)c(-c4cccc([N+](=O)[O-])c4F)c4ccc2[nH]4)C=C3)c1F | > 50 |  |  | > 50 | > 82 | > 27 | 5.74 | 6.22 | Activity (Human betaherpesvirus 5 [12]): Active; Activity (Human betaherpesvirus 5 [13]): Dose-dependent effect; Activity (Human betaherpesvirus 5 [14]): Dose-dependent effect; Activity (Human betaherpesvirus 5 [15]): 100%
8 | O=[N+]([O-])c1cccc(-c2c3nc(c4ccc([nH]4)c(-c4cccc([N+](=O)[O-])c4)c4ccc([nH]4)c(-c4ccccc4)c4ccc2[nH]4)C=C3)c1 | > 50 | Not Active | Not Active | > 50 |  |  |  |  | 
9 | CN(C)c1ccc(-c2c3nc(c4ccc([nH]4)c(-c4ccc(N(C)C)cc4[N+](=O)[O-])c4ccc([nH]4)c(-c4ccc(N(C)C)cc4[N+](=O)[O-])c4ccc2[nH]4)C=C3)c([N+](=O)[O-])c1 | > 50 | Not Active | Not Active | > 50 |  |  |  |  | 
10 | O=[N+]([O-])c1cc(F)cc(-c2c3ccc([nH]3)c(-c3cc(F)ccc3[N+](=O)[O-])c3nc(c4ccc([nH]4)c(-c4cc(F)ccc4[N+](=O)[O-])c4ccc2[nH]4)C=C3)c1 | > 50 |  |  | > 50 | > 227 | > 25 | 5.70 | 6.66 | Activity (Human betaherpesvirus 5 [12]): Active; Activity (Human betaherpesvirus 5 [13]): Dose-dependent effect; Activity (Human betaherpesvirus 5 [16]): Active; Activity (Human betaherpesvirus 5 [14]): Dose-dependent effect
11 | O=[N+]([O-])c1ccc(-c2c3nc(c4ccc([nH]4)c(-c4ccc([N+](=O)[O-])cc4F)c4ccc([nH]4)c(-c4ccc([N+](=O)[O-])cc4F)c4ccc2[nH]4)C=C3)c(F)c1 | 5.3 |  |  | 3.4 | 21.2 | 4.5 | 6.15 | 6.60 | 
12 | O=[N+]([O-])c1cc(F)cc(-c2c3nc(c4ccc([nH]4)c(-c4cc(F)cc([N+](=O)[O-])c4)c4ccc([nH]4)c(-c4cc(F)ccc4[N+](=O)[O-])c4ccc2[nH]4)C=C3)c1 | 16.5 | Not Active |  | 18 | 51 |  |  | 6.49 | 
13 | O=[N+]([O-])c1cc(F)cc(-c2c3nc(c4ccc([nH]4)c(-c4cc(F)cc([N+](=O)[O-])c4)c4ccc([nH]4)c(-c4cc(F)cc([N+](=O)[O-])c4)c4ccc2[nH]4)C=C3)c1 | > 50 | Not Active |  | > 50 | > 26 |  |  | 5.72 | 
14 | O=[N+]([O-])c1cc(F)ccc1-c1c2nc(c3ccc([nH]3)c(-c3ccc(F)cc3[N+](=O)[O-])c3ccc([nH]3)c(-c3ccc(F)cc3[N+](=O)[O-])c3ccc1[nH]3)C=C2 | > 50 |  |  | > 50 | > 11 | > 16 | 5.52 | 5.37 | Activity (Human betaherpesvirus 5 [13]): Dose-dependent effect; Activity (Human betaherpesvirus 5 [14]): Dose-dependent effect
15 | O=[N+]([O-])c1cc(C(F)(F)F)ccc1-c1c2nc(c3ccc([nH]3)c(-c3ccc(C(F)(F)F)cc3[N+](=O)[O-])c3ccc([nH]3)c(-c3ccc(C(F)(F)F)cc3[N+](=O)[O-])c3ccc1[nH]3)C=C2 | > 50 |  |  | > 50 | > 10 | > 17 | 5.55 | 5.30 | 
16 | O=[N+]([O-])c1ccc(F)c(-c2c3nc(c4ccc([nH]4)c(-c4c(F)ccc([N+](=O)[O-])c4F)c4ccc([nH]4)c(-c4c(F)ccc([N+](=O)[O-])c4F)c4ccc2[nH]4)C=C3)c1F | 9.8 |  |  | 8.77 | 31.6 | 10.2 | 6.07 | 6.51 | 
17 | O=[N+]([O-])c1ccc(Cl)cc1-c1c2nc(c3ccc([nH]3)c(-c3cc(Cl)ccc3[N+](=O)[O-])c3ccc([nH]3)c(-c3cc(Cl)ccc3[N+](=O)[O-])c3ccc1[nH]3)C=C2 | > 50 | Not Active | Not Active | > 50 |  |  |  |  | 
